Measured values collected from several papers.
Protocols differ between the studies behind these lines.

Compound	test	system	setting	logD
C[C@]1(C(=O)O)CSC(c2ccc(OCCCCCC(=O)O)cc2O)=N1	shake flask	aqueous buffer	pH 7.4	-1.9
COc1cc2c(cc1OC)CN(CCCCn1ccc3c(OCC[18F])cccc31)C2	shake flask	aqueous buffer	pH 7.4	2.43
CNC(=O)[C@H](Cc1c[nH]cn1)NC(=O)CN(CC(=O)O)Cc1ccccc1	shake flask	PBS	2 h, pH 7.4	-2.29
CC(C)Cc1ccc(C(C)C(=O)O)cc1 (stereo not shown)	shake flask	aqueous buffer	pH 7.5	0.94
N#CCc1ccccc1C#Cc1ccc(CCC(=O)O)c(F)c1	shake flask	PBS	pH 7.4	1.41
COc1ccc2cc(CCC[18F])ccc2c1	shake flask	aqueous buffer	pH 7.4	2.46
C[C@]1(C(=O)O)CSC(c2ccc(OCCCCCCO)cc2O)=N1	shake flask	aqueous buffer	pH 7.4	0.21
Cc1c(C(=O)N[C@H]2CCC[C@H](O)C2)nc(-c2ccc(Cl)cc2Cl)n1-c1ccc(OS(=O)(=O)CCC(F)(F)F)cc1 (relative stereo)	shake flask	aqueous buffer	pH 7.4	4.6
CNC(=O)[C@H](Cc1c[nH]cn1)NC(=O)CN(CCCc1ccccc1)CC(=O)O	shake flask	PBS	2 h, pH 7.4	-1.36
Cc1c(C(=O)NN2CCCCC2)nc(-c2ccc(Cl)cc2Cl)n1-c1ccc(OCCC(F)(F)F)cc1	shake flask	aqueous buffer	pH 7.4	5.4
COC(=O)[C@H](Cc1c[nH]cn1)NC(=O)CN(CCCc1ccccc1)CC(=O)O	shake flask	PBS	2 h, pH 7.4	-0.78
Cc1c(C(=O)NN2CCCCC2)nc(-c2ccc(Cl)cc2Cl)n1-c1ccc(OS(=O)(=O)CCC(C)C)cc1	shake flask	aqueous buffer	pH 7.4	5.3
COC(=O)[C@H](Cc1c[nH]cn1)NC(=O)CN(CC(=O)O)Cc1ccccc1	shake flask	PBS	2 h, pH 7.4	-2.05
CCC1=C(C)c2cc3[nH]c(cc4[nH]c(cc5nc(cc1n2)C(C)=C5CC)c(C)c4CC)c(CC)c3C	shake flask	aqueous buffer	pH 9	1.42
N#Cc1c[nH]c2c(C(=O)N3CCN(CCc4ccc(F)cc4)CC3)cccc12	shake flask	aqueous buffer	pH 7.4	3.5
O=C(O)CN(CCCc1ccccc1)CC(=O)N[C@@H](Cc1c[nH]cn1)C(=O)NCc1ccccc1	shake flask	PBS	2 h, pH 7.4	-0.58
CC(C)CN(C[C@@H](O)[C@H](Cc1ccccc1)NC(=O)O[C@H]1CO[C@H]2OCC[C@H]21)S(=O)(=O)c1ccc(N)cc1	shake flask	PBS	pH 5	2.8
CN1CCN(c2ccc3nc(-c4ccc5nc(-c6ccc(OCCCCNC(=S)Nc7ccc(CC(CN(CCN(CC(=O)O)CC(=O)O)CC(=O)O)N(CC(=O)O)CC(=O)O)cc7)cc6)[nH]c5c4)[nH]c3c2)CC1 (stereo not shown)	shake flask	PBS	pH 7.4	-1.4
Cc1c(C(=O)N[C@@H]2CCCC[C@@H]2O)nc(-c2ccc(Cl)cc2Cl)n1-c1ccc(OS(=O)(=O)CCC(F)(F)F)cc1 (single isomer, unassigned)	shake flask	aqueous buffer	pH 7.4	> 4.3
O=C(O)C1=Cc2cc3ccc(cc4nc(cc5c(-c6ccccc6)c(C(=O)O)c(c(C(=O)O)c1n2)n5C(=O)O)C=C4)[nH]3	shake flask	aqueous buffer	pH 9	0.0277
Cc1c(C(=O)Nc2ccc(F)nc2)nc(-c2ccc(Cl)cc2Cl)n1-c1ccc(OS(=O)(=O)CCC(F)(F)F)cc1	shake flask	aqueous buffer	pH 7.4	> 4.3
CCCCc1nc2c(N)nc3ccccc3c2n1Cc1ccc(N)cc1	shake flask	PBS	pH 7.4	2.6
Cc1c(C(=O)NN2CCCCC2)nc(-c2ccc(Cl)cc2Cl)n1-c1ccc(OS(=O)(=O)CCC(F)(F)F)cc1	shake flask	aqueous buffer	pH 7.4	4.9
O=C(O)c1ccc(-n2nc(-c3ccccc3O)nc2-c2ccccc2O)cc1	shake flask	PBS	pH 7.4	0.9
Cc1c(C(=O)NC2CCC(O)CC2)nc(-c2ccc(Cl)cc2Cl)n1-c1ccc(OS(=O)(=O)CCC(F)(F)F)cc1 (stereo not shown)	shake flask	aqueous buffer	pH 7.4	4.2
Fc1ccc(Nc2c(-c3ccccn3)nc3ccc(C4CC4)cn23)cc1			pH 7.4	2.9
CN1CCN(c2ccc3[nH]c(-c4ccc5[nH]c(-c6ccc(O)cc6)nc5c4)nc3c2)CC1	shake flask	PBS	pH 7.4	2.2
CCCCS(=O)(=O)Oc1ccc(-n2c(-c3ccc(Cl)cc3Cl)nc(C(=O)NN3CCCCC3)c2C)cc1	shake flask	aqueous buffer	pH 7.4	5.1
